High-throughput results (PubChem)
TRPC6 inh: inhibitors of mouse TRPC6 channel | Q61143 | HEK293-TRPC6, membrane potential dye, ACh-evoked depolarization; hits give low values | B-score at 10 µM | hit rate 1.1% among 310,000 | AID 2553;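 active means B-score under library mean minus 3 SD, initial fluorescence not abnormally high, positive integrated signal ratio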;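 further: B-score derived from integrated fluorescence ratio over the kinetic read; more negative B-score means stronger inhibition of depolarization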
TRPC6 act: activators of mouse TRPC6 channel; Q61143; HEK293-TRPC6 membrane potential dye fluorescence; hits give high values; B-score at 10 µM; hit rate 0.13% among 310,000;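 active means B-score of the integrated fluorescence ratio above library mean plus 3 SD, and starting fluorescence ratio within library mean plus 5 SD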;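 further: higher score means more depolarization so channel activation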
TRPC4 act: opens the mouse TRPC4 cation channel; Q9QUQ5; HEK293 TRPC4beta/mu-opioid, Fluo4 calcium fluorescence; hits give high values; B-score at 10 µM; hit rate 0.49% among 310,000;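 active means B-score above 5 SD of library B-scores, and initial fluorescence ratio not above library mean plus 5 SD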;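 further: positive B-score marks a calcium rise read as TRPC4 activation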
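System – HEK293 cells stably co-expressing mouse TRPC4beta and mu-opioid receptor · Signal – Fluo4 calcium-sensitive dye fluorescence, kinetic, 1 Hz baseline · Benchmarks – buffer (low) and maximal DAMGO (high) · Read-out – B score of integrated fluorescence ratio per well · Incubation – dye loading 45 min room temperature, 110 s kinetic read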
TRPC4 block: blocks the mouse TRPC4 cation channel | HEK293 TRPC4beta/mu-opioid, DAMGO-evoked Fluo4 calcium flux; hits give low values | B-score at 10 µM | hit rate 0.39% among 300,000;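 active means B-score over 3 SD under the library average, no early fluorescence shift, positive overall ratio signal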
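material = TRPC4beta/mu-opioid receptor HEK293 cell line | probe or stimulus = sequential submaximal and maximal DAMGO stimulation | compound dosing = one concentration per compound | measured by = Fluo4 Ca2+ flux fluorescence | evaluation = integrated fluorescence ratio relative to baseline, converted to per-well B score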
TRPC4 potent: allosterically enhances the mouse TRPC4 cation channel; HEK293 TRPC4beta/mu-opioid, DAMGO EC20, Fluo-4 Ca2+ flux; hits give high values; B-score at 10 µM; hit rate 0.42% among 310,000; AID 2227;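 active means B-score of calcium response area above 5 SD of library B-scores, with initial fluorescence ratio within 5 SD of library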;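 further: B-score of integrated fluorescence ratio over time as area under calcium response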
FID counter: counter-screen for HCV NS3 helicase inhibitors: DNA intercalator displacement; DNA fluorescent intercalator displacement, fluorescence; inhibition, % at 7.9 µM; hit rate 0.17% among 290,000; in the data active means inhibition above about 37%;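 further: 0% = vehicle and 100% = reference compound; higher means more ethidium bromide displaced from hairpin DNA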
TRPC4 sel inh 2: mouse TRPC4 off-target activity of TRPC6 inhibitors, second screen; shares compounds with TRPC6 inh; inhibition, % at 10 µM; AID 2776; HEK293 TRPC4/MOR, membrane potential dye fluorescence; channel activated by saturating DAMGO dose; hit rate 42% among 920;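 active means compounds whose fluorescence signal differed from control wells by over 3 SD, either direction, in both duplicate plates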
TRPC4 spec: mouse TRPC4 off-target activity of TRPC6 inhibitors; hit rate 61% among 920; HEK293 TRPC4/mu-opioid, membrane potential fluorescence; AID 2777; activity change, negative = inhibition, % at 10 µM; shares compounds with TRPC6 inh;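 active means rise or fall in signal beyond 3 SD of buffer-only wells in both replicate plates, either sign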;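 further: integrated kinetic ratio of fluorescence range over baseline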
HEK293 MPD ctr 2-1: parental HEK293 nonspecific activity of TRPC6 inhibitors, second screen; shares compounds with TRPC6 inh; parental HEK293 membrane potential dye fluorescence; maximal acetylcholine challenge after compound addition; signal change vs control, % at 10 µM; hit rate 31% among 920;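 active means membrane potential signal moving either way by over 3 SD of the maximum-effect control, in both duplicate plates, meaning non-specific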
HEK293 MPD ctr-1: checks TRPC6 inhibitor effects in parental HEK293 cells | AID 2780 | parental HEK293 membrane potential dye fluorescence | membrane potential signal change, % at 10 µM | hit rate 60% among 920 | shares compounds with TRPC6 inh;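 active means membrane potential signal shifting up or down by more than 3 SD of buffer-only wells, on both duplicate plates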
HEK293 MPD ctr-2: counter-screen for TRPC6 modulators: effect in parental HEK293 cells; hit rate 51% among 2,400; shares compounds with TRPC6 inh; AID 488924; membrane potential dye fluorescence; membrane potential signal change, % at 10 µM;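 active means membrane potential signal moves up or down beyond 5 SD from buffer-only wells, on both duplicate plates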
HEK293 MPD ctr 2-2: parental HEK293 nonspecific activity of TRPC6 modulators, second screen; AID 488926; membrane potential dye fluorescence; after compound, maximal acetylcholine stimulation; inhibition, % at 10 µM; hit rate 14% among 2,400; shares compounds with TRPC6 inh;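 active means membrane potential signal drops by more than 5 SD from the mean control signal, in both duplicate plates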;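 further: plate controls were acetylcholine ECmax control wells for no effect and buffer only wells for full effect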
TRPC4 ctr mod: selectivity of TRPC6 modulators against mouse TRPC4; percent change from control (negative = decrease, positive = increase), % at 10 µM; HEK293 TRPC4/mu-opioid, membrane potential fluorescence; hit rate 69% among 2,400; shares compounds with TRPC6 inh;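 active means membrane potential signal moved up or down beyond 5 SD of buffer control wells, in both duplicate plates, actives on both sides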;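 further: plate controls were assay buffer wells for no effect and DAMGO maximal-effect wells for full effect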
TRPC4 ctr inh 2: mouse TRPC4 off-target activity of TRPC6 modulators, second screen; shares compounds with TRPC6 inh; HEK293 TRPC4/mu-opioid, membrane potential dye fluorescence; stimulated with maximal-effect DAMGO; inhibition, % at 10 µM; hit rate 55% among 2,400; AID 488928;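 active means drop in membrane potential signal beyond 5 SD of the control wells in both duplicate plates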;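 further: TRPC4 counter screen for TRPC6 hits run under conditions tuned for TRPC6 not TRPC4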
TRPC6 inh conf: mouse TRPC6 inhibitor confirmation. AID 488960. hit rate 43% among 3,300. shares compounds with TRPC6 inh. HEK293-TRPC6, membrane potential dye, ACh-evoked depolarization. inhibition, % at 10 µM;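 active means fluorescence ratio falls more than 5 SD below the full-stimulation control mean, in both duplicate runs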;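 further: integrated fluorescence ratio of peak minus minimum over baseline after agonist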
TRPC6 act conf: confirmation of mouse TRPC6 activators. AID 488961. HEK293-TRPC6 membrane potential dye fluorescence, FDSS. shares compounds with TRPC6 inh. hit rate 11% among 2,800. activation, % at 10 µM;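 active means ratio signal rise beyond 5 SD above unstimulated control wells' mean, seen in both duplicate runs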;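 further: plate controls were buffer EC0 wells for no effect and acetylcholine ECmax response for full effect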
* = called active by the depositor; i = inactive; . = not tested or not shown. In the library only some 2.3% were active in any assay of this set; here they are far more common.

SMILES | TRPC6 inh | TRPC6 act | TRPC4 act | TRPC4 block | TRPC4 potent | FID counter | TRPC6 inh conf | others
O=[N+]([O-])c1ccc(C[n+]2cc(-c3ccc(Cl)c(Cl)c3)n3c2CCCCC3)cc1 | i | i | i | i | i | 28 | .
Cc1ccc(S(=O)(=O)c2cc3c(=O)n4ccccc4nc3n(CCCN3CCOCC3)c2=N)cc1C | -6.2* | i | i | i | i | -10 | 66%* | HEK293 MPD ctr-2=-250%*;HEK293 MPD ctr 2-2=66%*;TRPC4 ctr mod=-52%*;TRPC4 ctr inh 2=80%*;TRPC6 act conf=i
COC(=O)c1ccccc1C(=O)N1CCCC(CNC(=O)c2ccc(F)cc2)C1 (configuration not stated) | i | i | i | i | i | -5 | .
CN(C)CC(O)CN(c1ccccc1)c1ccccc1 (configuration not stated) | i | i | i | i | i | 3 | .
NCCCC(=O)N1c2ccccc2Sc2ccc(Cl)cc21 | -5.3* | i | i | i | i | 6 | 64%* | HEK293 MPD ctr-2=i;HEK293 MPD ctr 2-2=i;TRPC4 ctr mod=i;TRPC4 ctr inh 2=54%*;TRPC6 act conf=i
O=C1c2cccc3cccc(c23)C(=O)N1CCN1CCN(CC(O)COc2ccccc2)CC1 (configuration not stated) | -5.2* | i | i | i | i | 19 | i | HEK293 MPD ctr-2=i;HEK293 MPD ctr 2-2=i;TRPC4 ctr mod=i;TRPC4 ctr inh 2=i;TRPC6 act conf=i
Cc1ccc(CNc2ncc(-c3ccc4c(c3)OCO4)n2C)cc1 | i | i | i | i | i | 21 | .
CC(C)(C)c1ccc(C(=O)Nc2cccc(-n3cnnn3)c2)cc1 | i | i | i | i | i | -10 | .
CC(=O)N1CCSc2ccc(S(=O)(=O)Nc3cccc(C)c3)cc21 | i | i | i | i | i | -25 | .
Cc1ccc(C)c2[nH]c(=O)c(CN(CCN3CCOCC3)Cc3nnnn3CC3CCCO3)cc12 (configuration not stated) | i | i | i | i | i | 2 | .
COc1ccccc1NC(=O)CSc1nnc(CC(=O)Nc2ccccc2F)n1C | i | i | i | i | i | -16 | .
O=c1[nH]c(=O)n(Cc2ccco2)c2c1C(C(F)(F)F)(C(F)(F)F)N=C(CCc1ccccc1)N2 | i | i | i | i | i | -14 | .
